Measurements as given in ChEMBL document CHEMBL2331225, “Structure-based design, synthesis and evaluation of novel anthra[1,2-d]imidazole-6,11-dione derivatives as telomerase inhibitors and potential for cancer polypharmacology” (Eur J Med Chem, 2013).
Activity calls are given as the source filed them. The calls are words filed in the database; no cut-off is given here.

How the values were obtained:
MOLT-4 = test: Cytotoxicity against human MOLT4 cells assessed as cell growth level at 10 uM; type: functional
PC-3 [1] = test: Growth inhibition of human PC3 cells after 48 hrs by SRB assay; type: functional, cell-based; conditions: PC-3, 48 h
Procedure, shortened: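 PC-3 cells were seeded in medium with 5% FBS; after 24 h a plate was fixed with 10% TCA as T₀. Vehicle (0.1% DMSO) or compound was given for 48 h, then cells were TCA-fixed, stained with 0.4% SRB in 1% acetic acid, solubilized in 10 mM Trizma base and read at 515 nm. IC₅₀ is the concentration halving the protein increase seen in controls.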

[2] = biological target: T1, Telomerase reverse transcriptase (Homo sapiens, UniProt O14746); test: Inhibition of TERT transcriptional activity in human H1299 cells assessed SEAP activity at 100 uM incubated for 24 hrs by SEAP assay; type: cell-based; design: scale not given: the % may be the effect or the level left
T1 sequence (O14746 whole entry): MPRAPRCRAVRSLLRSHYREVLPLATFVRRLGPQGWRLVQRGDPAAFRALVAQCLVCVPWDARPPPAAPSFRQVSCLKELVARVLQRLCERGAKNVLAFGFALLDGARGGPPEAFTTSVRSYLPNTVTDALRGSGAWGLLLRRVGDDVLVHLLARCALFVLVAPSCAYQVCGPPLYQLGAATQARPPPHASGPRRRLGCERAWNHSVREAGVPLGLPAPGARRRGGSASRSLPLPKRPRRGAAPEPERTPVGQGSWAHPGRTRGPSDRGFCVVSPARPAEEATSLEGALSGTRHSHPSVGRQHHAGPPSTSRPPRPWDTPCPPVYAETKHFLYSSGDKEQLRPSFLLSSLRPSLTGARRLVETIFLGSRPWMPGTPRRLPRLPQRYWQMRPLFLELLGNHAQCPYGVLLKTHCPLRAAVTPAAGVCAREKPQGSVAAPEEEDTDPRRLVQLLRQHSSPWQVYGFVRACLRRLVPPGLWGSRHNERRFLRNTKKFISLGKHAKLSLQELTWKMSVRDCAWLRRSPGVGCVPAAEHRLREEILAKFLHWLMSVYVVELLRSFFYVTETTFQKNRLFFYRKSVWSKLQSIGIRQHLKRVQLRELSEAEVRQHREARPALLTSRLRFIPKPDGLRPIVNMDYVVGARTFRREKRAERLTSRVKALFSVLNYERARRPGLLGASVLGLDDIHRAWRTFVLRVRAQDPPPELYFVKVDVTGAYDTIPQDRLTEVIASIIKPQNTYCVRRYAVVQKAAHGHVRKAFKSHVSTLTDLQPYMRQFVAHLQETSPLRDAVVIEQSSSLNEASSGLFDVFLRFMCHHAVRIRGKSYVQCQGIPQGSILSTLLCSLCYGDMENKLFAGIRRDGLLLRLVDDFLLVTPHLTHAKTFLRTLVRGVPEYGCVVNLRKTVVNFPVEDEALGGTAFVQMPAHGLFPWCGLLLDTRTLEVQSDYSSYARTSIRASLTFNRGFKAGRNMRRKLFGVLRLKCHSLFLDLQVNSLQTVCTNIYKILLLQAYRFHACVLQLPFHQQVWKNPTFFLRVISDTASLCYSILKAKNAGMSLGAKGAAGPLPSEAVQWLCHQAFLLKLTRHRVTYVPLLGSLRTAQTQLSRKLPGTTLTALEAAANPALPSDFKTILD
Procedure, shortened: (§1)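 H1299 stable clones carry the hTERT promoter (−3338 to +1 bp) upstream of SEAP, introduced by electroporation and selected with G418. About 2 × 10³ cells per well were grown 24 h at 37 °C, given fresh medium, then drug for 24 h. Collected media were heated at 65 °C for 10 min, mixed with equal SEAP buffer (2 M diethanolamine, 1 mM MgCl₂, 20 mM L-homoarginine) and p-nitrophenyl phosphate at 12 mM final.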

[3] = biological target: T1, Telomerase reverse transcriptase; test: Inhibition of TERT transcriptional activity in human H1299 cells assessed SEAP activity at 10 uM incubated for 24 hrs by SEAP assay; type: cell-based; design: scale not given: the % may be the effect or the level left; procedure, shortened: as §1
[4] = biological target: T1, Telomerase reverse transcriptase; test: Inhibition of TERT transcriptional activity in human H1299 cells assessed SEAP activity at 1 uM incubated for 24 hrs by SEAP assay; type: cell-based; design: scale not given: the % may be the effect or the level left; procedure, shortened: as §1
[5] = Cytotoxicity against human H1299 cells assessed as cell viability at 100 uM after 48 hrs by MTT assay; type: functional; conditions: NCI-H1299, 48 h, read-out: Activity
Procedure, shortened: (§2)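 H1299 cells at about 2 × 10³ per well were grown 24 h at 37 °C in 5% CO₂. Compounds were dissolved in DMSO just before use and diluted into complete medium. After 48 h exposure, MTT was added for 4 h at 37 °C, then lysis buffer (20% SDS, 50% DMF) for 16 h at 37 °C. Absorbance was read at 550 nm.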

[6] = Cytotoxicity against human H1299 cells assessed as cell viability at 10 uM after 48 hrs by MTT assay; type: functional; conditions: NCI-H1299, 48 h, read-out: Activity; procedure, shortened: as §2
[7] = Cytotoxicity against human H1299 cells assessed as cell viability at 1 uM after 48 hrs by MTT assay; type: functional; conditions: NCI-H1299, 48 h, read-out: Activity; procedure, shortened: as §2
[8] = biological target: T1, Telomerase reverse transcriptase; test: Inhibition of TERT activity in human H1299 cells homogenates incubated for 5 mins at 100 uM by TRAP assay; type: cell-free
Procedure, shortened: (§3)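 Telomerase-active extracts were prepared from H1299 cells, and lysate protein was measured against BSA standards. Compounds were tested in the TRAP assay, with RNase A-treated extracts as negative controls.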

[9] = biological target: DNA polymerase I, thermostable (Thermus aquaticus) (UniProt P19821); test: Inhibition of Thermus aquaticus DNA polymerase compound after telomerase extension step and before PCR-amplification step during TRAP assay
Chain of DNA polymerase I, thermostable (Thermus aquaticus) (P19821 whole entry): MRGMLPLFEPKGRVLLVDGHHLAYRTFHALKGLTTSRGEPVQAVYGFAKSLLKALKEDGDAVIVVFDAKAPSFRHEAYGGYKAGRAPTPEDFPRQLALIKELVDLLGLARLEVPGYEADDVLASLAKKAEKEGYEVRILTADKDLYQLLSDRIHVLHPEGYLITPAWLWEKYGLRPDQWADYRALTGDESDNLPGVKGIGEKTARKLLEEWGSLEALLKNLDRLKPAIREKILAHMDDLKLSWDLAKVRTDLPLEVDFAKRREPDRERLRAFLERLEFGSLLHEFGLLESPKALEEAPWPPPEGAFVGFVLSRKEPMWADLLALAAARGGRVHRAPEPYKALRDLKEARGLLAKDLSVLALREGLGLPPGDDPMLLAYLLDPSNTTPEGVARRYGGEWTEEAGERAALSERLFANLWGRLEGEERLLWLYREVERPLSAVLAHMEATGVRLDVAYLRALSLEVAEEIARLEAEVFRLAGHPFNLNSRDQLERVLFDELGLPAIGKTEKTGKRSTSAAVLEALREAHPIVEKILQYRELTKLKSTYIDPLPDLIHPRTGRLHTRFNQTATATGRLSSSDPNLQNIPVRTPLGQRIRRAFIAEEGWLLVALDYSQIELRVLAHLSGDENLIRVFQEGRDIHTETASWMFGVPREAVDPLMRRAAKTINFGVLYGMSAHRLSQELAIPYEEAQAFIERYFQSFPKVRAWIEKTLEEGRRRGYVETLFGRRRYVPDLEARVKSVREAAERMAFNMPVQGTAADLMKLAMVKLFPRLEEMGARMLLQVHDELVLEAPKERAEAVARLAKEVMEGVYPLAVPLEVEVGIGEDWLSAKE
Procedure, shortened: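 TRAP-m variant: compounds were added after the telomerase extension step and before PCR amplification, using H1299 telomerase extracts, with RNase A-treated extracts as negative control.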

[10] = biological target: T1, Telomerase reverse transcriptase; test: Inhibition of TERT activity in human H1299 cells homogenates incubated for 5 mins by TRAP assay; type: cell-free; procedure, shortened: as §3
PC-3 [11] = test: Cytotoxicity against human PC3 cells assessed as cell growth level at 10 uM; type: functional
A498 = test: Cytotoxicity against human A498 cells assessed as cell growth level at 10 uM; type: functional
[12] = Cytotoxicity against human NCI-ADR-RES cells assessed as cell growth level at 10 uM; type: functional
IMR-90 = test: Cytotoxicity against human IMR90 cells after 48 hrs by MTT assay; type: cell-based; conditions: IMR-90, 48 h
[13] = Cytotoxicity against human H1299 cells expressing hTERT and SEAP after 48 hrs by MTT assay; type: cell-based; conditions: nci-h1299, 48 h
Procedure, shortened: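 H1299 stably carrying P_hTERT-SEAP, about 2 × 10³ cells per well, were grown 24 h at 37 °C, washed with PBS and given fresh medium. Compounds were added at varying amounts for 48 h, and growth was measured by MTT read at 550 nm. Values come from three experiments, with untreated cells set as 100%.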

SNB-19 = test: Cytotoxicity against human SNB19 cells assessed as cell growth level at 10 uM; type: functional
[14] = Cytotoxicity against human EKVX cells assessed as cell growth level at 10 uM; type: functional
DU-145 = test: Cytotoxicity against human DU145 cells assessed as cell growth level at 10 uM; type: functional
COLO 205 = test: Cytotoxicity against human COLO205 cells assessed as cell growth level at 10 uM; type: functional

In the case of `CN1CCN(Cc2nc3ccc4c(c3[nH]2)C(=O)c2ccccc2C4=O)CC1`, the Activity (MOLT-4) is reported as -13.44%, the IC50 (PC-3 [1]) is reported as 6.5 µM and the Activity [2] is reported as 6%. The Activity [3] was 23%, the Activity [4] was 106% and the viability at 100 µM [5] was 0%. The viability at 10 µM [6] was 35%, the viability at 1 µM [7] was 87% and the “TERT inhibition (active/not active)” value [8] was “Active”. For the same molecule, the inhibition [9] was “inactive”, the IC50 [10] was greater than 10 µM and the Activity (PC-3 [11]) was 60.08%. The Activity (A498) was 69.36% and the Activity [12] was 62.93%.
In the case of `O=C1c2ccccc2C(=O)c2c1ccc1nc(CCN3CCN(c4ncccn4)CC3)[nH]c21`, the IC50 (PC-3 [1]) is reported as greater than 30 µM, the Activity [2] is reported as 0% and the Activity [3] is reported as 35%. For the same molecule, the Activity [4] was 83%, the viability at 100 µM [5] was 0% and the viability at 10 µM [6] was 84%. The viability at 1 µM [7] was 91%, the “TERT inhibition (active/not active)” value [8] was “inactive” and the IC50 (IMR-90) was 100 µM. For the same molecule, the Activity [13] was “Non-toxic”.
Molecule `O=C1c2ccccc2C(=O)c2c1ccc1nc(CN3CCN(c4ccccn4)CC3)[nH]c21` has an Activity (SNB-19) of 81%, an Activity [14] of 63% and an IC50 (PC-3 [1]) greater than 30 µM. The Activity [2] was 1%, the Activity [3] was 57% and the Activity [4] was 91%. For the same molecule, the viability at 100 µM [5] was 20%, the viability at 10 µM [6] was 69% and the viability at 1 µM [7] was 91%. For the same molecule, the “TERT inhibition (active/not active)” value [8] was “inactive”, the Activity (DU-145) was 89.1% and the Activity (PC-3 [11]) was 81.46%. For the same molecule, the Activity (A498) was 68.23%.
`CN(CCc1ccccn1)Cc1nc2ccc3c(c2[nH]1)C(=O)c1ccccc1C3=O` gave an IC50 (PC-3 [1]) of 14.2 µM, an Activity [2] of 0% and an Activity [3] of 51%. The Activity [4] was 96%, the viability at 100 µM [5] was 0% and the viability at 10 µM [6] was 99%. For the same molecule, the viability at 1 µM [7] was 104%, the “TERT inhibition (active/not active)” value [8] was “inactive” and the Activity (DU-145) was 99.83%. It also gave an Activity (PC-3 [11]) of 83.7% and an Activity (A498) of 69.6%.
In the case of `O=C1c2ccccc2C(=O)c2c1ccc1nc(CN3CCN(c4ccccc4)CC3)[nH]c21`, the IC50 (PC-3 [1]) is reported as greater than 30 µM, the Activity [2] is reported as 6% and the Activity [3] is reported as 77%. It also gave an Activity [4] of 92%, a viability at 100 µM [5] of 18% and a viability at 10 µM [6] of 54%. The viability at 1 µM [7] was 90%, the “TERT inhibition (active/not active)” value [8] was “inactive” and the Activity (DU-145) was 77.91%. The Activity (PC-3 [11]) was 90.69% and the Activity (A498) was 75.09%.
Molecule `O=C1c2ccccc2C(=O)c2c1ccc1nc(CCN3CCN(Cc4ccccc4)CC3)[nH]c21` has an IC50 (PC-3 [1]) of 16 µM, an Activity [2] of 0% and an Activity [3] of 5%. The Activity [4] was 73%, the viability at 100 µM [5] was 6% and the viability at 10 µM [6] was 54%. The viability at 1 µM [7] was 96%, the “TERT inhibition (active/not active)” value [8] was “inactive” and the IC50 (IMR-90) was 100 µM. For the same molecule, the Activity [13] was “Non-toxic”.
Work on `CCN1CCN(Cc2nc3ccc4c(c3[nH]2)C(=O)c2ccccc2C4=O)CC1` yielded an IC50 (PC-3 [1]) of 6.5 µM, an Activity [2] of 0% and an Activity [3] of 14%. The Activity [4] was 92%, the viability at 100 µM [5] was 0% and the viability at 10 µM [6] was 35%. For the same molecule, the viability at 1 µM [7] was 86%, the “TERT inhibition (active/not active)” value [8] was “Active” and the inhibition [9] was “inactive”. The IC50 [10] was greater than 10 µM.
Molecule `O=C1c2ccccc2C(=O)c2c1ccc1nc(CN3CCCCC3)[nH]c21` has an IC50 (PC-3 [1]) of 10.3 µM, an Activity [2] of 7% and an Activity [3] of 44%. For the same molecule, the Activity [4] was 76%, the viability at 100 µM [5] was 20% and the viability at 10 µM [6] was 79%. For the same molecule, the viability at 1 µM [7] was 111%, the “TERT inhibition (active/not active)” value [8] was “inactive” and the IC50 (IMR-90) was 100 µM. The Activity [13] was “Non-toxic”, the Activity (DU-145) was 81.94% and the Activity (PC-3 [11]) was 74.9%. The Activity (A498) was 61.84%.
In the case of `CCN(CC)Cc1nc2ccc3c(c2[nH]1)C(=O)c1ccccc1C3=O`, the Activity (COLO 205) is reported as 81%, the Activity (MOLT-4) is reported as -9.43% and the IC50 (PC-3 [1]) is reported as 10.3 µM. It also gave an Activity [2] of 0%, an Activity [3] of 32% and an Activity [4] of 91%. For the same molecule, the viability at 100 µM [5] was 0%, the viability at 10 µM [6] was 55% and the viability at 1 µM [7] was 101%. For the same molecule, the “TERT inhibition (active/not active)” value [8] was “inactive”, the Activity (PC-3 [11]) was 73.54% and the Activity (A498) was 49.5%.
`O=C1c2ccccc2C(=O)c2c1ccc1nc(CN3CCC(CCCC4CCNCC4)CC3)[nH]c21` showed an IC50 (PC-3 [1]) of 13.8 µM, an Activity [2] of 3% and an Activity [3] of 8%. The Activity [4] was 96%, the viability at 100 µM [5] was 0% and the viability at 10 µM [6] was 0%. The viability at 1 µM [7] was 97%, the “TERT inhibition (active/not active)” value [8] was “Active” and the inhibition [9] was “inactive”. It also gave an IC50 [10] of 5 µM.
Molecule `O=C1c2ccccc2C(=O)c2c1ccc1nc(CN3CCOCC3)[nH]c21` has an IC50 (PC-3 [1]) of 12.4 µM, an Activity [2] of 26% and an Activity [3] of 97%. The Activity [4] was 102%, the viability at 100 µM [5] was 13% and the viability at 10 µM [6] was 71%. The viability at 1 µM [7] was 90% and the “TERT inhibition (active/not active)” value [8] was “inactive”.
`O=C1c2ccccc2C(=O)c2c1ccc1nc(CCN3CCN(c4ccccn4)CC3)[nH]c21` showed an IC50 (PC-3 [1]) greater than 30 µM, an Activity [2] of 1% and an Activity [3] of 63%. The Activity [4] was 88%, the viability at 100 µM [5] was 57% and the viability at 10 µM [6] was 93%. The viability at 1 µM [7] was 98% and the “TERT inhibition (active/not active)” value [8] was “inactive”.
Work on `CCN(C)Cc1nc2ccc3c(c2[nH]1)C(=O)c1ccccc1C3=O` yielded an IC50 (PC-3 [1]) of 7.5 µM, an Activity [2] of 0% and an Activity [3] of 39%. It also gave an Activity [4] of 97%, a viability at 100 µM [5] of 0% and a viability at 10 µM [6] of 65%. The viability at 1 µM [7] was 99% and the “TERT inhibition (active/not active)” value [8] was “inactive”.
Molecule `O=C1c2ccccc2C(=O)c2c1ccc1nc(CN3CCSCC3)[nH]c21` has an IC50 (PC-3 [1]) of 6.7 µM, an Activity [2] of 5% and an Activity [3] of 77%. It also gave an Activity [4] of 115%, a viability at 100 µM [5] of 1% and a viability at 10 µM [6] of 77%. The viability at 1 µM [7] was 92% and the “TERT inhibition (active/not active)” value [8] was “inactive”.
